Test results taken from ChEMBL document CHEMBL1126988, “Quinolone antibacterials containing the new 7-[3-(1-aminoethyl)-1- pyrrolidinyl] side chain: the effects of the 1-aminoethyl moiety and its stereochemical configurations on potency and in vivo efficacy” (J Med Chem, 1993).
Values after ≈ are worked out from the molar mass of the structure shown.

How the values were obtained:
Escherichia coli [1] = experiment: Antibacterial activity in vitro against Escherichia coli Vogel; assay type: functional
Procedure, shortened: (§1)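 Standard microtitration broth assay against a panel of 10 Gram-positive and Gram-negative organisms. MIC read in µg/mL and averaged over multiple experiments.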

Escherichia coli [2] = experiment: Antibacterial activity against Escherichia coli Vogel after oral administration in mouse; assay type: functional; conditions: Escherichia coli, po; read-out: PD50
Escherichia coli [3] = experiment: Antibacterial activity against Escherichia coli Vogel after subcutaneous administration in mouse; assay type: functional; conditions: Escherichia coli, sc; read-out: PD50
Enterobacter cloacae = experiment: Minimum inhibitory concentration in vitro against Enterobacter cloacae MA 2646; assay type: functional
Enterococcus faecalis = experiment: Minimum inhibitory concentration was evaluated in vitro against Enterococcus faecalis MGH-2; assay type: functional; procedure, shortened: as §1
Klebsiella pneumoniae = experiment: Minimum inhibitory concentration was evaluated in vitro against Klebsiella pneumoniae MGH2; assay type: functional; procedure, shortened: as §1
Mus musculus = organism: Mus musculus; experiment: Compounds were evaluated for phototoxicity no-effect dose in mouse; assay type: functional
Procedure, shortened: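 Depilated female CD-1 mice, five per dose plus controls. Animals are dosed orally and then exposed daily to UV-A (320–400 nm) for 3 h, for up to 4 days or until a definite positive response. Redness or erythema relative to controls, read 24 h after irradiation, counts as positive. Reported as the highest dose with no effect (mg/kg).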

Providencia rettgeri = experiment: Minimum inhibitory concentration was evaluated in vitro against Providencia rettgeri M1771; assay type: functional; procedure, shortened: as §1
Pseudomonas aeruginosa = experiment: Minimum inhibitory concentration was evaluated in vitro against Pseudomonas aeruginosa UI-18; assay type: functional; procedure, shortened: as §1
Staphylococcus aureus [4] = experiment: Minimum inhibitory concentration was evaluated in vitro against Staphylococcus aureus H 228; assay type: functional; procedure, shortened: as §1
Staphylococcus aureus [5] = experiment: Minimum inhibitory concentration was evaluated in vitro against Staphylococcus aureus UC 76; assay type: functional; procedure, shortened: as §1
Streptococcus pneumoniae = experiment: Minimum inhibitory concentration was evaluated in vitro against Streptococcus pneumoniae SV-1; assay type: functional; procedure, shortened: as §1
Streptococcus pyogenes [6] = experiment: Antibacterial activity measured as mouse protection against Streptococcus pyogenes C 203 after subcutaneous administration; assay type: functional; conditions: for ED50: Streptococcus pyogenes, C 203, sc, read-out: PD50
[7] = Clonogenic cytotoxicity against hamster V-79 cells; assay type: functional, Cricetulus griseus, V79
Procedure, shortened: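 Chinese hamster V-79 cells grown overnight, then drug-treated for 3 h at 37 °C. Medium is replaced with fresh medium and cells are incubated 5 days to allow colony formation. IC50 (µg/mL) is the concentration inhibiting colony formation by 50% relative to control.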

Streptococcus pyogenes [8] = experiment: Compounds were evaluated in vivo for antibacterial activity for mouse protection against Streptococcus pyogenes C 203 after oral administration; assay type: functional; conditions: for ED50: Streptococcus pyogenes, C 203, po, read-out: PD50
Streptococcus pyogenes [9] = experiment: Minimum inhibitory concentration was evaluated in vitro against Streptococcus pyogenes C 203; assay type: functional; procedure, shortened: as §1
DNA gyrase = DNA gyrase (Escherichia coli, UniProt P0AES4+P0AES6); experiment: Inhibition against DNA gyrase; assay type: protein-complex assay
[10] = Escherichia coli, read-out: MIC
[11] = Enterobacter cloacae, read-out: MIC
[12] = Enterococcus faecalis, read-out: MIC
[13] = Klebsiella pneumoniae, read-out: MIC
[14] = Providencia rettgeri, read-out: MIC
[15] = Pseudomonas aeruginosa, read-out: MIC
[16] = Staphylococcus aureus, read-out: MIC
[17] = Streptococcus pneumoniae, read-out: MIC
[18] = Streptococcus pyogenes, read-out: MIC

Row | Compound | MIC (Escherichia coli [1]; [10]) [µg/mL] | ED50 (Escherichia coli [2]) [mg/kg] | ED50 (Escherichia coli [3]) [mg/kg] | MIC (Enterobacter cloacae; [11]) [µg/mL] | MIC (Enterococcus faecalis; [12]) [µg/mL] | MIC (Klebsiella pneumoniae; [13]) [µg/mL] | Dose (Mus musculus) [mg/kg] | MIC (Providencia rettgeri; [14]) [µg/mL] | MIC (Pseudomonas aeruginosa; [15]) [µg/mL] | MIC (Staphylococcus aureus [4]; [16]) [µg/mL] | MIC (Staphylococcus aureus [5]; [16]) [µg/mL] | MIC (Streptococcus pneumoniae; [17]) [µg/mL] | ED50 (Streptococcus pyogenes [6]) [mg/kg] | Cytotoxicity [7] [µg/mL] | ED50 (Streptococcus pyogenes [8]) [mg/kg] | MIC (Streptococcus pyogenes [9]; [18]) [µg/mL] | also measured
1 | NC1CCN(c2nc3c(cc2F)c(=O)c(C(=O)O)cn3-c2ccc(F)cc2F)C1 (configuration not stated) [TOSUFLOXACIN] | 0.025 (≈ 0.0618 µM) | 0.5 | 0.2 | 0.025 (≈ 0.0618 µM) | 0.1 (≈ 0.247 µM) | 0.1 (≈ 0.247 µM) | >100 | 0.1 (≈ 0.247 µM) | 0.4 (≈ 0.989 µM) | 0.05 (≈ 0.124 µM) | 0.013 (≈ 0.0322 µM) | 0.05 (≈ 0.124 µM) | 3 | 120 | 5 | 0.05 (≈ 0.124 µM) | –
2 | CCn1cc(C(=O)O)c(=O)c2cc(F)c(N3CC[C@H]([C@@H](C)N)C3)c(F)c21 (mixture of isomers) | 0.05 | 3 | 1 | 0.05 | 0.013 | 0.1 | <10 | 0.2 | 0.8 | 0.025 | 0.006 | 0.003 | 0.4 | 9.8 | 1 | 0.003 | –
3 | COc1c(N2CCC(N)C2)c(F)cc2c(=O)c(C(=O)O)cn(C3CC3)c12 (configuration not stated) | 0.025 (≈ 0.0692 µM) | 3 | 0.4 | 0.025 (≈ 0.0692 µM) | 0.05 (≈ 0.138 µM) | 0.05 (≈ 0.138 µM) | >100 | 0.1 (≈ 0.277 µM) | 0.2 (≈ 0.553 µM) | 0.05 (≈ 0.138 µM) | 0.013 (≈ 0.036 µM) | 0.025 (≈ 0.0692 µM) | 3 | 45 | 10 | 0.025 (≈ 0.0692 µM) | –
4 | C[C@@H](N)[C@@H]1CCN(c2nc3c(cc2F)c(=O)c(C(=O)O)cn3C2CC2)C1 | 0.05 (≈ 0.139 µM) | – | – | 0.05 (≈ 0.139 µM) | 0.05 (≈ 0.139 µM) | 0.1 (≈ 0.277 µM) | – | 0.4 (≈ 1.11 µM) | 0.8 (≈ 2.22 µM) | 0.05 (≈ 0.139 µM) | 0.006 (≈ 0.0166 µM) | 0.006 (≈ 0.0166 µM) | 2 | – | 14 | 0.013 (≈ 0.0361 µM) | IC50 (DNA gyrase): 2.08 µM
5 | C[C@@H](N)[C@H]1CCN(c2c(F)c(N)c3c(=O)c(C(=O)O)cn(C4CC4)c3c2F)C1 (racemic) | 0.013 (≈ 0.0331 µM) | 2 | 0.3 | 0.013 (≈ 0.0331 µM) | 0.003 (≈ 0.00765 µM) | 0.013 (≈ 0.0331 µM) | <30 | 0.025 (≈ 0.0637 µM) | 0.4 (≈ 1.02 µM) | 0.003 (≈ 0.00765 µM) | 0.003 (≈ 0.00765 µM) | 0.003 (≈ 0.00765 µM) | 0.1 | <7.8 | 0.6 | 0.003 (≈ 0.00765 µM) | –
6 | C[C@H](N)[C@H]1CCN(c2nc3c(cc2F)c(=O)c(C(=O)O)cn3C2CC2)C1 | 0.05 (≈ 0.139 µM) | – | – | 0.05 (≈ 0.139 µM) | 0.1 (≈ 0.277 µM) | 0.2 (≈ 0.555 µM) | – | 0.4 (≈ 1.11 µM) | 1.6 (≈ 4.44 µM) | 0.2 (≈ 0.555 µM) | 0.025 (≈ 0.0694 µM) | 0.05 (≈ 0.139 µM) | 10 | – | 28 | 0.05 (≈ 0.139 µM) | IC50 (DNA gyrase): 6.94 µM
7 | C[C@@H](N)[C@H]1CCN(c2cc3c(cc2F)c(=O)c(C(=O)O)cn3C2CC2)C1 | – | – | – | – | – | – | – | – | – | – | – | – | – | – | – | – | MIC (Escherichia coli [1]): 0.2 µg/mL (≈ 0.556 µM); MIC (Enterobacter cloacae): 0.2 µg/mL (≈ 0.556 µM); MIC (Enterococcus faecalis): 0.2 µg/mL (≈ 0.556 µM); MIC (Klebsiella pneumoniae): 0.4 µg/mL (≈ 1.11 µM); MIC (Providencia rettgeri): 0.8 µg/mL (≈ 2.23 µM); MIC (Pseudomonas aeruginosa): 1.6 µg/mL (≈ 4.45 µM); MIC (Staphylococcus aureus [4]): 0.4 µg/mL (≈ 1.11 µM); MIC (Staphylococcus aureus [5]): 0.05 µg/mL (≈ 0.139 µM); MIC (Streptococcus pneumoniae): 0.1 µg/mL (≈ 0.278 µM); PD50 (Streptococcus pyogenes [6]): 3 mg/kg; PD50 (Streptococcus pyogenes [8]): >100 mg/kg; MIC (Streptococcus pyogenes [9]): 0.1 µg/mL (≈ 0.278 µM); IC50 (DNA gyrase): 20.9 µM
8 | CCN[C@@H](C)[C@@H]1CCN(c2nc3c(cc2F)c(=O)c(C(=O)O)cn3C2CC2)C1 (racemic) | 0.1 (≈ 0.257 µM) | 2 | 1 | 0.1 (≈ 0.257 µM) | – | 0.2 (≈ 0.515 µM) | <30 | 0.8 (≈ 2.06 µM) | 1.6 (≈ 4.12 µM) | 0.1 (≈ 0.257 µM) | – | – | – | 130 | – | – | MIC (Enterococcus faecalis): 0.05 µg/mL (≈ 0.129 µM); MIC (Staphylococcus aureus [5]): 0.025 µg/mL (≈ 0.0644 µM); MIC (Streptococcus pneumoniae): 0.025 µg/mL (≈ 0.0644 µM); PD50 (Streptococcus pyogenes [6]): 2 mg/kg; PD50 (Streptococcus pyogenes [8]): 2 mg/kg; MIC (Streptococcus pyogenes [9]): 0.05 µg/mL (≈ 0.129 µM)
9 | CN[C@H](C)[C@H]1CCN(c2c(F)c(N)c3c(=O)c(C(=O)O)cn(C4CC4)c3c2F)C1 (mixture of isomers) | – | 3 | 0.4 | – | – | – | <30 | – | – | – | – | – | – | 17 | – | – | MIC (Escherichia coli [1]): 0.025 µg/mL; MIC (Enterobacter cloacae): 0.025 µg/mL; MIC (Enterococcus faecalis): 0.013 µg/mL; MIC (Klebsiella pneumoniae): 0.05 µg/mL; MIC (Providencia rettgeri): 0.1 µg/mL; MIC (Pseudomonas aeruginosa): 0.8 µg/mL; MIC (Staphylococcus aureus [4]): 0.003 µg/mL; MIC (Staphylococcus aureus [5]): 0.003 µg/mL; MIC (Streptococcus pneumoniae): 0.003 µg/mL; PD50 (Streptococcus pyogenes [6]): 0.3 mg/kg; PD50 (Streptococcus pyogenes [8]): 0.6 mg/kg; MIC (Streptococcus pyogenes [9]): 0.003 µg/mL
10 | COc1c(N2CC[C@H]([C@@H](C)N)C2)c(F)cc2c(=O)c(C(=O)O)cn(C3CC3)c12 (racemic) | 0.025 (≈ 0.0642 µM) | 4 | 1 | 0.05 (≈ 0.128 µM) | 0.006 (≈ 0.0154 µM) | 0.05 (≈ 0.128 µM) | >100 | 0.05 (≈ 0.128 µM) | 0.4 (≈ 1.03 µM) | 0.006 (≈ 0.0154 µM) | 0.003 (≈ 0.0077 µM) | 0.003 (≈ 0.0077 µM) | 0.3 | <7.8 | 1 | 0.003 (≈ 0.0077 µM) | –
11 | C[C@H](N)[C@H]1CCN(c2cc3c(cc2F)c(=O)c(C(=O)O)cn3C2CC2)C1 | 0.2 (≈ 0.556 µM) | – | – | 0.2 (≈ 0.556 µM) | 0.4 (≈ 1.11 µM) | 0.4 (≈ 1.11 µM) | – | 0.8 (≈ 2.23 µM) | 1.6 (≈ 4.45 µM) | 0.8 (≈ 2.23 µM) | 0.1 (≈ 0.278 µM) | 0.2 (≈ 0.556 µM) | 12 | – | > 100 | 0.1 (≈ 0.278 µM) | IC50 (DNA gyrase): 20.9 µM
12 | CCN[C@H](C)[C@H]1CCN(c2c(F)cc3c(=O)c(C(=O)O)cn(C4CC4)c3c2OC)C1 (racemic) | 0.1 (≈ 0.24 µM) | 5 | 2 | 0.1 (≈ 0.24 µM) | 0.025 (≈ 0.0599 µM) | 0.2 (≈ 0.479 µM) | >100 | 0.4 (≈ 0.958 µM) | 3.1 (≈ 7.43 µM) | 0.013 (≈ 0.0311 µM) | 0.003 (≈ 0.00719 µM) | 0.006 (≈ 0.0144 µM) | 0.2 | 110 | 0.5 | 0.006 (≈ 0.0144 µM) | –
13 | CCNC[C@@H]1CCN(c2c(F)cc3c(=O)c(C(=O)O)cn(CC)c3c2F)C1 | 0.1 (≈ 0.264 µM) | 10 | 3 | 0.2 (≈ 0.527 µM) | 0.1 (≈ 0.264 µM) | 0.1 (≈ 0.264 µM) | 1.5 | 0.2 (≈ 0.527 µM) | 1.6 (≈ 4.22 µM) | 0.05 (≈ 0.132 µM) | 0.05 (≈ 0.132 µM) | 0.1 (≈ 0.264 µM) | 4 | 190 | 10 | 0.1 (≈ 0.264 µM) | –
14 | Nc1c(F)c(N2CCC(N)C2)cc2c1c(=O)c(C(=O)O)cn2C1CC1 (configuration not stated) | 0.013 (≈ 0.0375 µM) | 8 | 1 | 0.013 (≈ 0.0375 µM) | 0.1 (≈ 0.289 µM) | 0.025 (≈ 0.0722 µM) | >300 | 0.1 (≈ 0.289 µM) | 0.4 (≈ 1.15 µM) | 0.1 (≈ 0.289 µM) | 0.025 (≈ 0.0722 µM) | 0.025 (≈ 0.0722 µM) | 6 | 12 | 110 | 0.05 (≈ 0.144 µM) | –
